Compound activity (PubChem BioAssay)
Sampled rows, rich in hits. Any-hit rate of the full collection: about 5.6%.
UPR XBP1 act – adaptive UPR (XBP1) activation. actives 0.33% (n = 330,000). activation, % at 20 µM. CHO-XBP1 luciferase reporter, IRE1-XBP1 UPR activation, luminescence; percent of tunicamycin response, DMSO as zero. AID 463104;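 active means versus positive control, 20 µM dose yields 30% or more activation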
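Material: CHO cell line with stable XBP1 luciferase reporter; schedule: 16-18 h cell attachment at 37 °C, then 6 h compound exposure; signal: glow luminescence from Steady-Glo reagent; medium: serum-containing F12 medium, 10% FBS; benchmarks: tunicamycin 10 µg/mL and vehicle-only wells; read-out: percent activation relative to tunicamycin reference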
MPTP inh – permeability transition pore inhibition; actives 1.4% (n = 360,000); inhibition, % at 10 µM; AID 602449; isolated mouse mitochondria, Ca2+ swelling absorbance, 30 min;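 active means inhibition of 50% or more, scaled per plate between neutral and stimulator controls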
CHOP inhibitor – blocks CHOP induction under ER stress; CHO-K1 CHOP-promoter luciferase, tunicamycin-induced, 15-18 h; inhibition, % at 10 µM; actives 3.8% (n = 220,000);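 active means compounds that reduced the stress-induced luciferase reporter signal by more than about 70% of percent inhibition, limit read from the data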
CHOP UPR activ – apoptotic UPR (CHOP) activation. CHO-CHOP luciferase reporter, luminescence; percent of tunicamycin response over DMSO baseline. activation, % at 10 µM. actives 0.34% (n = 330,000). AID 449763;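 active means at 10 µM dose, activation of 40% or more, normalized to positive control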
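Test system: CHO CHOP reporter cells. Input: 500 CHO-CHOP cells per well. Medium: F12 with 10% FBS. Technique: luciferase luminescence. Measure: percent activation relative to tunicamycin control. Dosing: 10 µM compound, 0.5% DMSO. Timing: 16-18 h cell attachment, then 6 h compound exposure, 37 °C.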
GRIN3A LBD mod – modulators (binders) of human NR3A ligand-binding domain; Tm shift relative to glycine control, % at 25 µM; NR3A LBD differential scanning fluorimetry, Tm shift; 0% = protein alone, 100% = glycine-bound protein; actives 2.5% (n = 340,000);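 active means melting temperature shift of at least 10% of the positive control shift, at one fixed dose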
aDG glyco up – alpha-DG glycosylation activation | Pro5-aDG cells, alpha-DG glycosylation AlphaScreen (IIH6); 0% Pro5, 100% B10-LARGE cell signal | activation, % at 10 µM | actives 0.22% (n = 360,000);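 active means activation of at least 8% versus controls, or a plate z-score of at least 8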;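 further: Pro5 are CHO cells carrying HIG-tagged alpha-DG that lacks glycosylation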
CHOP confirm – confirmation of CHOP induction inhibitors; inhibition, % at 10 µM; AID 504437; actives 45% (n = 2,100); shares compounds with CHOP inhibitor; CHO-CHOP promoter luciferase reporter, tunicamycin-induced, luminescence;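 active means mean of three repeat readings of reporter signal inhibition above a set limit, cut at about 70% in these data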
Each line names hits and unclear results; the compound was inactive in the other large screens (follow-up assays come after a bar, where shown).

O=C(Cc1csc(Nc2nc(=S)[nH]c3ccccc23)n1)N1CCN(c2cccc(Cl)c2)CC1	CHOP inhibitor 103 | CHOP confirm inactive
CCCCN(C(=O)c1ccc(OC)c([N+](=O)[O-])c1)c1c(N)n(CCC)c(=O)[nH]c1=O	none (no result: CHOP inhibitor)
c1ccc(-c2nc(NCc3cccnc3)c3ccccc3n2)cc1	none
COc1ccccc1NC(=O)c1ccccc1NC(=O)c1ccccn1	none (no result: CHOP inhibitor)
O=C1CCCN1CC(O)CS(=O)(=O)Cc1ccccc1Cl (stereo not given)	none (no result: CHOP inhibitor)
O=C(Nc1ccc2c(c1)OCO2)O[C@@H]1C[C@H]2CCCC(=O)N3CC[C@@H](C1)[C@@H]23	none (no result: CHOP inhibitor)
COc1ccc(-c2cn[nH]c2-c2ccc(OCc3ccccc3)cc2O)cc1OC	none
C[C@H](NC(=O)c1nc[nH]c1C(=O)N[C@@H](CCCCNC(=O)OC(C)(C)C)C(=O)OC(C)(C)C)c1ccccc1	none
Cc1cccn2c(=O)c3cc(S(=O)(=O)c4ccccc4)c(=N)n(Cc4cccnc4)c3nc12	none (no result: CHOP inhibitor)
O=C(Nc1ccccc1F)c1oc2ccccc2c1NC(=O)C1CC1	none (no result: CHOP inhibitor)
O=C(NCc1ccccc1Cl)c1ccc(S(=O)(=O)Nc2cccc(C(F)(F)F)c2)cc1	CHOP inhibitor 97.9, GRIN3A LBD mod 24.7 | CHOP confirm 110.1
O=C(CCl)Nc1cn(-c2ccccc2)nc1-c1ccc(F)cc1	CHOP inhibitor 105.3 | CHOP confirm 99.7
CC(C)(C)C(=O)Nc1ccc(-c2nc3ccccc3c(=O)o2)cc1	CHOP inhibitor 105.3 | CHOP confirm 90.2
COc1ccc(/C(=N/O)C(C)(C)NO)cc1	CHOP inhibitor 99.5 | CHOP confirm inactive
O=C1C=CC(=O)N1N(c1ccccc1)c1ccccc1	CHOP inhibitor 107 | CHOP confirm 118
COc1ccc(-c2nn(CCC(=O)O)cc2/C=C2\SC(N)=NC2=O)cc1OC	none
O=C(CN(Cc1ccc(Cl)cc1)C(=O)c1csnn1)NCc1ccccc1	none (no result: CHOP inhibitor)
O=C(C1CCN(S(=O)(=O)c2cccc3nsnc23)CC1)N1CC=C(c2ccccc2)CC1	none
O=C(/C=C/c1ccccc1)NC(=S)NNC(=O)Cc1cccs1	CHOP inhibitor 104.0 | CHOP confirm inactive
C=CCc1cccc(/C=N/NC(=O)CCC(=O)Nc2ccc(F)cc2)c1O	CHOP inhibitor 102.5 | CHOP confirm inactive
CN(c1ccccc1)C1CCCCC1NS(=O)(=O)c1ccc(Cl)cc1 (stereo not given)	CHOP inhibitor 96.2 | CHOP confirm inactive
CCCCCCN1C=CC(=C2C(=O)c3ccccc3C2=O)C=C1	CHOP inhibitor 98.6 | CHOP confirm 101.5
O=c1[nH]c2ccc(Cl)cc2c(-c2ccccc2)c1N1CCOCC1	none
CC(=O)N1CCc2cc(S(=O)(=O)CCC(=O)N3CCN(c4cc(C)ccc4C)CC3)ccc21	none (no result: CHOP inhibitor)
CC(=O)Nc1ccc(NC2=C/C(=N/S(=O)(=O)c3cccs3)c3ccccc3C2=O)cc1	CHOP inhibitor 107.3 | CHOP confirm inactive
CCN(Cc1nc2ccccc2c(=O)[nH]1)C(=O)c1cccc(S(=O)(=O)N2CCc3ccccc32)c1	none (no result: CHOP inhibitor)
CCOc1ccc(/C=N/N2C(=O)C(CC(=O)Nc3ccc(F)cc3F)SC2=NC)cc1OC (stereo not given)	CHOP inhibitor 106.4 | CHOP confirm inactive
CCN1C=CC(=C2C(=O)c3ccccc3C2=O)C=C1	CHOP inhibitor 99.7 | CHOP confirm 115.1
O=C(CSc1nc(C2CC2)nc2c1cnn2-c1ccccc1)Nc1c[nH]c(=O)[nH]c1=O	CHOP inhibitor 96.4 | CHOP confirm inactive
O=S(=O)(Nc1ccc(-n2cccc2)cc1)c1ccc(Cl)cc1Cl	CHOP inhibitor 102.1, GRIN3A LBD mod 13.5 | CHOP confirm inactive
CCN1C/C(=C/c2ccc(OC)c(O)c2)C(=O)/C(=C/c2ccc(OC)c(O)c2)C1	CHOP inhibitor 99.9 | CHOP confirm 96.8
O=C(COc1cccc(F)c1)Nc1nc(-c2cccnc2)cs1	none (no result: CHOP inhibitor)
CCCCOc1ccc(S(=O)(=O)NNC(=O)C2Cc3c(ccc4ccccc34)O2)cc1 (stereo not given)	CHOP inhibitor 97.8 | CHOP confirm inactive
CNC(=O)COC(=O)c1ccccc1Oc1ccccc1	none
NC(=O)c1ccc(C(F)(F)F)n(Cc2ccc(Cl)cc2)c1=O	CHOP inhibitor 97.4 | CHOP confirm 82.3
Nc1c(C(=O)Nc2nc3ccccc3s2)sc2nc(-c3cccs3)ccc12	CHOP inhibitor 102, GRIN3A LBD mod 28 | CHOP confirm 82
COc1ccc(N(CC(=O)N2CCN(C)CC2)S(=O)(=O)c2cc(C)ccc2OC)cc1Cl	none (no result: CHOP inhibitor)
Cc1nc(NCc2ccc3c(c2)OCO3)c2nnn(Cc3ccccc3)c2n1	CHOP inhibitor 101.1 | CHOP confirm inactive
O=C1N=C2N(CCN3CCCCC3)c3ccccc3N2/C1=C\c1ccc([N+](=O)[O-])o1	CHOP inhibitor 107.1 (no result: UPR XBP1 act, MPTP inh, CHOP UPR activ, GRIN3A LBD mod, aDG glyco up) | CHOP confirm inactive
CNC(=O)NC(=O)C(C)OC(=O)c1oc2ccccc2c1CSc1ccc(Cl)cc1 (stereo not given)	CHOP inhibitor 97.5 | CHOP confirm 98.7
O=C(NNc1ccc(C2CCCCC2)cc1)C(O)(c1ccccc1)c1cccs1 (stereo not given)	CHOP inhibitor 106.2 | CHOP confirm inactive
O=C1CCC[C@@H]2[C@H]3CCC[N+]4([O-])CCC[C@@H](CN12)[C@@H]34 (stereo not given in full)	none (no result: CHOP inhibitor)
CCOC(=O)c1oc2ccc(S(=O)(=O)n3nc(-c4ccc(C)cc4)cc3N)cc2c1C	CHOP inhibitor 97.1 | CHOP confirm inactive
O=[N+]([O-])c1cc(S(=O)(=O)C(F)(F)F)ccc1Sc1nc2ccccc2s1	CHOP inhibitor 106.8 | CHOP confirm inactive
CN(C)S(=O)(=O)c1cccc(NC(=S)NC2CCCCC2)c1	none
O=C(CN1c2ccccc2Sc2ccccc21)NNC(=O)Nc1ccc(Cl)cc1	CHOP inhibitor 100.4, GRIN3A LBD mod 38.9 | CHOP confirm inactive
CCNC(=O)NC(=O)C(C)OC(=O)c1oc2ccccc2c1CSC1CCCCC1 (stereo not given)	CHOP inhibitor 98.6 | CHOP confirm inactive
O=S(=O)(Nc1cc(Sc2ncn[nH]2)c(O)c2ccccc12)c1ccccc1	CHOP inhibitor 105.7 | CHOP confirm 77.2
Cc1cc(C)c(NC(=O)CNC(=O)COC(=O)CN2C(=O)NC3(CCCC3)C2=O)c(C)c1	none (no result: CHOP inhibitor)
COc1ccc(S(=O)(=O)N2CCN(C(=O)c3cnc(C)cn3)CC2)cc1	none
Nn1c(SCC(=O)N2CCCC2=O)nnc1-c1cccs1	none (no result: CHOP inhibitor)
O=C(Cc1ccsc1)N1CCN(S(=O)(=O)c2ccccc2F)CC1	none (no result: CHOP inhibitor)
C[C@@H]1CN([C@H](C)CO)C(=O)Cc2cc(NC(=O)Nc3ccccc3)ccc2O[C@@H]1CN(C)C(=O)Nc1ccc2c(c1)OCO2	none (no result: CHOP inhibitor)
